# Experimental data taken from paper PMC3625458 (Journal of medicinal chemistry, 2013).
# Entries after “also recorded” stand apart in the source; their conditions may differ.
# Columns and labels:
# [1] = In vitro microsome stability assay; type: in vitro ADME; conditions: rat, liver microsomes
# CDPK1 G128S = CDPK1 G128S (Toxoplasma gondii, UniProt Q9BJF5, G128S); test: CDPK1 G128S mutant kinase assay, syntide-2 peptide ELISA; type: biochemical
# CDPK1 G128A = CDPK1 G128A (Toxoplasma gondii, UniProt Q9BJF5, G128A); test: CDPK1 G128A mutant kinase assay, syntide-2 peptide ELISA; type: biochemical
# [2] = target: human calmodulin dependent kinase II alpha (αCaMKII) (Homo sapiens, UniProt Q9UQM7); test: CaM Kinase II Assay CycLex kit; type: biochemical
# How it was run: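 Human αCaMKII activity measured with a commercial CaM kinase II assay kit following the maker's recommendations. Test compound in serial dilutions; all samples run in triplicate. Data normalized and log-transformed, then fit by non-linear regression to a sigmoidal dose-response curve with variable slope to obtain IC50.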
# CDPK1 G128T = CDPK1 G128T (Toxoplasma gondii, UniProt Q9BJF5, G128T); test: CDPK1 G128T mutant kinase assay, syntide-2 peptide ELISA; type: biochemical
# CDPK1 G128M = CDPK1 G128M (Toxoplasma gondii, UniProt Q9BJF5, G128M); test: CDPK1 G128M mutant kinase assay, syntide-2 peptide ELISA; type: biochemical
# [3] = test system: T. gondii type II Pru-LUC strain; test: Murine infection model of toxoplasmosis; type: in vivo, mouse; conditions: 30 days post-infection, 5 mg/kg daily i.p. for 10 days
# [4] = test system: T. gondii highly virulent RH strain; conditions: cited from earlier work
# [5] = test system: T. gondii 2F clone of the type I RH strain in HFF cells; test: Inhibition of parasite growth in vitro in HFF monolayers; type: cell-based, Toxoplasma gondii
smiles,measurement,setting,value
"Cc1cccc(Cc2nn(C(C)(C)C)c3ncnc(N)c23)c1 [Compound 1, 3-methyl-benzyl pyrazolo [3,4-d] pyrimidine]",microsome stability,[1],extremely unstable; also recorded: poor microsome stability
same,IC50,CDPK1 G128S,22.9 ± 7.5 nM
same,shift in potency vs Gly gatekeeper,CDPK1 G128S; Gly to Ser,3-5 fold
same,IC50,CDPK1 G128A,13.7 ± 7.1 nM
same,shift in potency vs Gly gatekeeper,CDPK1 G128A; Gly to Ala,3-5 fold
same,IC50,[2],> 10 µM
same,sensitivity of human CamKIIα,[2]; Phe gatekeeper,completely resistant
same,IC50,CDPK1 G128T,222 ± 43.7 nM
same,additional decrease in inhibition,"CDPK1 G128T; Gly to Thr, relative to Ala or Ser",10 fold
same,IC50,CDPK1 G128M,> 10 µM
same,sensitivity of Met gatekeeper TgCDPK1,CDPK1 G128M; Gly to Met,completely insensitive
"CC(C)(C)n1nc(Cc2cccc(Cl)c2)c2c(N)ncnc21 [Compound 3, 3-chloro-benzyl pyrazolo [3,4-d] pyrimidine]",brain tissue cyst burden in surviving mice,[3],considerable variation in the reduction of cyst numbers
"CC(C)(C)n1nc(Cc2cccc(Br)c2)c2c(N)ncnc21 [Compound 4, 3-bromo-benzyl pyrazolo [3,4-d] pyrimidine]",microsomal CLint,[1],> 350 µL/min/mg
"CC(C)(C)n1nc(Cc2cccc3ccccc23)c2c(N)ncnc21 [Compound 6, 1-napthylmethyl-PP]",parasite burdens,"[4]; 10-fold higher doses, i.p. inoculation",modest reduction in parasite burdens
same,protection against lethal challenge,"[4]; oral administration, RH strain",failed to protect
CC(C)(C)n1nc(Cc2cc(Cl)ccc2F)c2c(N)ncnc21 [Compound 10],microsomal CLint,[1],250 µL/min/mg
CC(C)n1nc(Cc2cccc(Cl)c2Cl)c2c(N)ncnc21 [Compound 11],microsomal CLint,[1],190 µL/min/mg
same,brain tissue cyst burden in surviving mice,[3],considerable variation in the reduction of cyst numbers
CC(C)(C)n1nc(Cc2cccc(Cl)c2F)c2c(N)ncnc21 [Compound 18],microsomal CLint,[1],> 350 µL/min/mg
CC(C)(C)n1nc(Cc2ccc(F)c(Cl)c2)c2c(N)ncnc21 [Compound 20],microsomal CLint,[1],> 350 µL/min/mg
CC(C)n1nc(Cc2cc(F)cc(Cl)c2)c2c(N)ncnc21 [Compound 21],microsomal CLint,[1],> 350 µL/min/mg
CC(C)(C)n1nc(Cc2cc(F)cc(F)c2)c2c(N)ncnc21 [Compound 24],brain tissue cyst burden in surviving mice,[3]; 5 mg/kg,much more potent and uniform protection; also recorded: most effective in reducing the chronic burden of CNS infection
CC(C)n1nc(C(O)c2cccc(Cl)c2Cl)c2c(N)ncnc21 (centres unmarked) [Compound 25],microsomal CLint,[1],68 µL/min/mg
same,activity against T. gondii,[5],inactive
CC(C)n1nc(C(F)c2cccc(Cl)c2Cl)c2c(N)ncnc21 (centres unmarked) [Compound 26],microsomal CLint,[1],107 µL/min/mg
"CCc1nc(N)nc(N)c1-c1ccc(Cl)cc1 [pyrimethamine, reference compound]",treatment time required to demonstrate potent inhibition of growth,"[5]; 4 h vs 24 h treatment, growth to 72 h",at least 24 h
